Reference: ChEMBL document CHEMBL2434958, “Identification of a novel series of orexin receptor antagonists with a distinct effect on sleep architecture for the treatment of insomnia” (J Med Chem, 2013)
Calls of active or inactive are those of the source. The rule behind the calls is not given here.

Assays:
[1] = Oral bioavailability in C57BL/6 mouse blood at 3 mg/kg; assay type: ADME, organism-based
Outline: (§1)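 Cassette PK in male C57BL/6 mice (20–30 g), up to five test compounds plus one reference. Iv 1 mg/kg in NMP/blank plasma 10/90 v/v, 5 mL/kg, saphenous vein. Oral 3 mg/kg suspended in 0.5% w/v carboxymethylcellulose in water/Tween 80 (99.5/0.5), 10 mL/kg gavage. Blood sampled 5 min (iv) or 15 min (po) to 24 h, n = 3 per time point, measured by LC/MS/MS.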

[2] = Ratio of drug level in brain to blood in C57BL/6 mouse at 3 mg/kg, po after 15 mins; assay type: ADME, organism-based; set-up: dose 3 mg/kg, route oral
Outline: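 Male C57BL/6 mice (20–30 g), cassette dosing of up to five compounds plus a reference. Blood and brain collected 15 min post-dose, n = 3. Brain homogenised in 2 mM KH2PO4 and extracted with acetonitrile. LC/MS/MS quantitation; mean brain/blood ratio.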

[3] = Total blood clearance in C57BL/6 mouse at 1 mg/kg, iv; assay type: ADME, organism-based; set-up: dose 1 mg/kg, route intravenous; outline: as §1
[4] = Cmax in C57BL/6 mouse blood at 3 mg/kg, po; assay type: ADME, organism-based; set-up: dose 3 mg/kg, route oral; outline: as §1
[5] = AUC (infinity) in C57BL/6 mouse blood at 3 mg/kg, po; assay type: ADME, organism-based; set-up: time infinity, dose 3 mg/kg, route oral; outline: as §1
Orexin receptor type 2 [6] = target: T1, Orexin receptor type 2 (Homo sapiens, UniProt O43614); test: Antagonist activity at human OX2 receptor expressed in HEK cells assessed as inhibition of orexin A-induced Ca2+ accumulation after 1 hr by Fluo-4-AM staining-based FLIPR assay; assay type: functional, cell-based, HEK293
T1 sequence (O43614 whole entry): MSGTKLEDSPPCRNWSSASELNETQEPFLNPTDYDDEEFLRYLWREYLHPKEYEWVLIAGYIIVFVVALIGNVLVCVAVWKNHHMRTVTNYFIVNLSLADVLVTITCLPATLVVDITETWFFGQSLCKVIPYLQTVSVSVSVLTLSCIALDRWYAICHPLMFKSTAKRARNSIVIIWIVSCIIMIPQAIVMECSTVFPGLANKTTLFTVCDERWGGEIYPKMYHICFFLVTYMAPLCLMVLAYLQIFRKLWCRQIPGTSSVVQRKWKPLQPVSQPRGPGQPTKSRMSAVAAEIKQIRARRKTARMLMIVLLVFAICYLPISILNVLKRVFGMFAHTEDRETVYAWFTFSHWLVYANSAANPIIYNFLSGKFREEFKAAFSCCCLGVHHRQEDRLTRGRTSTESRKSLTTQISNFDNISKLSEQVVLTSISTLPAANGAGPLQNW
Outline: (§2)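 Recombinant CHO or HEK cells expressing human OX1R or OX2R, serum-deprived overnight in HEPES buffer pH 7.4 with 1% BSA. Cells were loaded with 2 μM Fluo4-AM plus 0.1 mM probenecid for 1 h. Compound (up to eight concentrations, usually 10⁻⁹–10⁻⁵ M) was added first, then submaximal orexin A 1 h later. Curves run in triplicate; pKi from IC50 by Cheng–Prusoff.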

[7] = Volume of distribution at steady state in C57BL/6 mouse at 1 mg/kg, iv; assay type: ADME, organism-based; set-up: dose 1 mg/kg, route intravenous; details: in vivo, read-out: Vdss; outline: as §1
[8] = target: T2, Orexin/Hypocretin receptor type 1 (Homo sapiens, UniProt O43613); test: Antagonist activity at human OX1 receptor expressed in CHO cells assessed as inhibition of orexin A-induced Ca2+ accumulation after 1 hr by Fluo-4-AM staining-based FLIPR assay; assay type: functional, cell-based; outline: as §2
T2 sequence (O43613 whole entry): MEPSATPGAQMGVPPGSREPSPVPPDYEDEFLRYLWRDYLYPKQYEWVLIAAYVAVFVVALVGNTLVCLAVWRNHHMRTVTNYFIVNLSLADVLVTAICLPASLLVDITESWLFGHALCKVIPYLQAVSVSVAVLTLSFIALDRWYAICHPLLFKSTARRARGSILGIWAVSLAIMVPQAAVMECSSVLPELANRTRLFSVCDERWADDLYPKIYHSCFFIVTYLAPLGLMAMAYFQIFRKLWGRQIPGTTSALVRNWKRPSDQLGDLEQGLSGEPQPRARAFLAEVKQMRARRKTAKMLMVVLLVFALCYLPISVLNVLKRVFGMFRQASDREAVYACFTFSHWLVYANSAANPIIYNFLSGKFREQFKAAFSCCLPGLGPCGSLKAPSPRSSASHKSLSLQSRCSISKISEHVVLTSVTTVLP

Brain [9] = test: Drug uptake in C57BL/6 mouse brain at 50 mg/kg after 1 hr by LC-MS/MS analysis; assay type: ADME, organism-based; set-up: dose 50 mg/kg; details: in vivo
Outline: (§3)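 Satellite PK group: oral gavage of 50 mg/kg suspended in 0.5% w/v methylcellulose in water, 10 mL/kg. Blood and brain taken after decapitation at 15 and 60 min post-dose, n = 3 mice per time point, stored at −20 °C. Brain homogenised in 2 mM KH₂PO₄; acetonitrile quench with internal standard; LC/MS/MS against six-level calibration curve. Mean ± SD reported.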

[10] = target: T3, Orexin/Hypocretin receptor type 1 (Mus musculus, UniProt P58307); test: Antagonist activity at mouse OX1 receptor expressed in CHO cells assessed as inhibition of orexin A-induced Ca2+ accumulation after 1 hr by Fluo-4-AM staining-based FLIPR assay; assay type: functional, cell-based
T3 sequence (P58307 whole entry): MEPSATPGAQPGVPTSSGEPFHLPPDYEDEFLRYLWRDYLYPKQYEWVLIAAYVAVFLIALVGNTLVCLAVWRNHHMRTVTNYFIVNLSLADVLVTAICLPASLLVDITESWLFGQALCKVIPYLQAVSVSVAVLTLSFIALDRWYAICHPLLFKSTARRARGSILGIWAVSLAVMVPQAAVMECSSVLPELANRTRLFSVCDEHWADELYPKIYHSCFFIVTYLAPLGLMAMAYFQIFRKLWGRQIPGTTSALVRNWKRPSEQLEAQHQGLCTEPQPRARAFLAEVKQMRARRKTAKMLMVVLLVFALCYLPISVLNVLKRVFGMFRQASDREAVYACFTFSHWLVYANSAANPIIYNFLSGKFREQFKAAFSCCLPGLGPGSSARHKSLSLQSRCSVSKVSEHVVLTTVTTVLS

Mus musculus [11] = test: Induction of sleep in C57BL/6 mouse assessed as increased rapid eye movement sleep proportion at 50 mg/kg, po measured during 1 hr by EEG/EMG analysis relative to vehicle-treated control; assay type: functional, organism-based; set-up: dose 50 mg/kg
Outline: (§4)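 Male C57Bl/6 mice with implanted cortical EEG screw electrodes and EMG, recovered 2 weeks, 12 h/12 h light/dark cycle. Crossover: vehicle (0.5% methylcellulose, 10 mL/kg po) on day 2, compound po on day 3, each given 5–15 min before lights-off. 23 h recordings; EEG filtered 0.3–30 Hz, EMG 5–30 Hz; 10 s epochs scored as wake, NREM or REM from EEG/EMG and infrared motility.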

Brain [12] = test: Fraction unbound in C57BL/6 mouse brain at 50 mg/kg, po after 1 hr by LC-MS/MS analysis; assay type: ADME, organism-based; set-up: dose 50 mg/kg, route oral; details: in vivo
Outline: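 Unbound fraction assessed in mouse brain homogenate by a slightly adapted literature method, measured separately from the dosed animals. Free brain level obtained by multiplying fraction unbound by brain concentration from the 50 mg/kg po satellite group at 60 min. Mean ± SD, n = 3.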

[13] = Drug uptake in C57BL/6 mouse blood at 50 mg/kg after 1 hr by LC-MS/MS analysis; assay type: ADME, organism-based; set-up: dose 50 mg/kg; details: read-out: Drug uptake; outline: as §3
Mus musculus [14] = test: Induction of sleep in C57BL/6 mouse assessed as increase in total sleep time at 50 mg/kg, po measured during first 4 hrs by EEG/EMG analysis relative to vehicle-treated control
Mus musculus [15] = test: Induction of sleep in C57BL/6 mouse assessed as increase in non-rapid eye movement at 50 mg/kg, po measured during 4 hrs by EEG/EMG analysis relative to vehicle-treated control; assay type: functional, organism-based; set-up: dose 50 mg/kg; outline: as §4
Mus musculus [16] = test: Induction of sleep in C57BL/6 mouse assessed as rapid eye movement and non-rapid eye movement sleep balance at 50 mg/kg, po measured during 1 hr by EEG/EMG analysis relative to vehicle-treated control; assay type: functional, organism-based; set-up: dose 50 mg/kg
Outline: (§5)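 Male C57Bl/6 mice with implanted cortical EEG and EMG electrodes, 2-week recovery, 12/12 h light cycle. Vehicle (0.5% methylcellulose, 10 mL/kg po) given on day 2 and compound po on day 3, just before lights off. Recording ran 23 h. 10 s epochs scored as wake, NREM or REM from EEG/EMG plus infrared motility. Each animal served as its own vehicle control.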

Mus musculus [17] = test: Induction of sleep in C57BL/6 mouse assessed as increase in rapid eye movement at 50 mg/kg, po measured during 1 hr by EEG/EMG analysis relative to vehicle-treated control; assay type: functional, organism-based; set-up: dose 50 mg/kg; outline: as §5
Orexin receptor type 2 [18] = target: T4, Orexin receptor type 2 (Mus musculus, UniProt P58308); test: Antagonist activity at mouse OX2 receptor expressed in HEK cells assessed as inhibition of orexin A-induced Ca2+ accumulation after 1 hr by Fluo-4-AM staining-based FLIPR assay; assay type: functional, cell-based, HEK293
T4 sequence (P58308 whole entry): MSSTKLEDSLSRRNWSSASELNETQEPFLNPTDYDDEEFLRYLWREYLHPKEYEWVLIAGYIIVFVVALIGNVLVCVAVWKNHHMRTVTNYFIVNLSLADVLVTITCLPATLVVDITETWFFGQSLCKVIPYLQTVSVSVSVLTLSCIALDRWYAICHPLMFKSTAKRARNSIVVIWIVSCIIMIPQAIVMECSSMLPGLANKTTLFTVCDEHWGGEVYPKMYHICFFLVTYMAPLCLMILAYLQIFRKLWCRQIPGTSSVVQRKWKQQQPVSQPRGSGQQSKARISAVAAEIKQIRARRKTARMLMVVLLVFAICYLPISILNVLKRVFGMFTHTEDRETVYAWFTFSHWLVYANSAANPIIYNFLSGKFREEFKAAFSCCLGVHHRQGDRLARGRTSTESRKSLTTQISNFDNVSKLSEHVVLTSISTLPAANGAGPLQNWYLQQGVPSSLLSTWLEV

Mus musculus [19] = test: Effect on locomotion in C57BL/6 mouse assessed as reduction of motility at 50 mg/kg, po measured up to 4 hrs; assay type: functional, organism-based; set-up: dose 50 mg/kg
Outline: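 Mice habituated, then dosed orally immediately before lights-off (15:00, start of active phase); vehicle 0.5% methylcellulose in water. Inactivity = any minute with no infrared beam breaks. Per-animal difference between inactivity 15:00–19:00 post-dose and the same 4 h during habituation 24 h earlier. n = 6; one-way ANOVA with Dunnett's test versus vehicle.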

O=C1CCCC2(CCN(c3cnc4ccccc4n3)CC2)N1Cc1cccc2[nH]ccc12
bioavailability [1]: 5% | Kp at 0.25 h [2]: 0.2 | clearance [3]: 188 mL/min/kg | Cmax [4]: 18 nM | AUC(0-inf) [5]: 0.031 µM·h | Ki (Orexin receptor type 2 [6]): 0.457 nM | Vd [7]: 3.1 L/kg | Ki [8]: 9.12 nM

Cc1cc(C)nc(N2CCC3(CCCN(Cc4nn(C)nc4-c4ccccc4)C3=O)CC2)n1
Ki (Orexin receptor type 2 [6]): 4.57 nM | Ki [8]: 759 nM

O=C1CCCC2(CCN(c3cnc4ccccc4n3)CC2)N1Cc1ccccc1
Ki (Orexin receptor type 2 [6]): 589 nM | Ki [8]: 1480 nM

O=C1N(Cc2cccc3[nH]ccc23)CCCC12CCN(c1cnc3ccccc3n1)CC2
Ki (Orexin receptor type 2 [6]): 77.6 nM | Ki [8]: 550 nM

O=C1N(Cc2c[nH]c3ccccc23)CCCC12CCN(c1cnc3ccccc3n1)CC2
Ki (Orexin receptor type 2 [6]): 61.7 nM | Ki [8]: 288 nM

COc1ccnc(N2CCC3(CCCN(Cc4c[nH]c5ccccc45)C3=O)CC2)n1
bioavailability [1]: 47% | Drug uptake (Brain [9]): 8778 pmol/g | Kp at 0.25 h [2]: 1.1 | clearance [3]: 28 mL/min/kg | Cmax [4]: 864 nM | Ki [10]: 457 nM | Activity (Mus musculus [11]): Active | Fu (Brain [12]): 0.61% | concentration at 1 h [13]: 6910 nM | Activity (Mus musculus [14]): Active | Activity (Mus musculus [15]): Active | Activity (Mus musculus [16]): inactive | AUC(0-inf) [5]: 2.09 µM·h | Activity (Mus musculus [17]): inactive | Vd [7]: 1.6 L/kg | Ki (Orexin receptor type 2 [18]): 58.9 nM | Activity (Mus musculus [19]): Active

O=C(Cc1ccccc1)N1CCCC12CCN(c1cnc3ccccc3n1)CC2
Ki (Orexin receptor type 2 [6]): 186 nM | Ki [8]: 955 nM

O=C1CCCC2(CCN(c3cnc4ccccc4n3)CC2)N1Cc1c[nH]c2ccccc12
Ki (Orexin receptor type 2 [6]): 69.2 nM | Ki [8]: 275 nM

O=C1N(Cc2c[nH]c3ccccc23)CCCC12CCN(c1cnccn1)CC2
Ki (Orexin receptor type 2 [6]): 309 nM | pIC50 ([8]; cho): > 5

Cc1cc(C)nc(N2CCC3(CCCC(=O)N3Cc3cccc4[nH]ccc34)CC2)n1
Ki (Orexin receptor type 2 [6]): 0.851 nM | Ki [8]: 372 nM

Cc1cc(C)nc(N2CCC3(CCCN(Cc4n[nH]c5ccccc45)C3=O)CC2)n1
Ki (Orexin receptor type 2 [6]): 6.92 nM | Ki [8]: 490 nM

O=C1N(Cc2ccccc2)CCCC12CCN(c1cnc3ccccc3n1)CC2
Ki (Orexin receptor type 2 [6]): 182 nM | Ki [8]: 1550 nM
